Key:
Format in all cases: functional, Mesocricetus auratus
[1] = tested on: Syrian golden hamster; test: Protective activity against ischemia/reperfusion-induced increase in macromolecular permeability in po dosed golden hamster cheek pouch administered 30 mins before induction of anesthesia
Summary of the method: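 Male hamsters, dosed by gavage 30 min before anesthesia induction. The cheek pouch was made totally ischemic for 30 min with a syringe-inflated rubber tourniquet until blood flow ceased. Macromolecular leakage sites per cm² were counted by intravital microscopy 10 min after reperfusion onset and expressed as percentage protection relative to controls.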

[2] = tested on: Syrian golden hamster; test: Protective activity against ischemia/reperfusion-induced increase in macromolecular permeability in iv dosed golden hamster cheek pouch administered 10 mins before onset of reperfusion
Summary of the method: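 Male hamster cheek pouch under intravital microscopy; compound given intravenously 10 min before reperfusion onset. Total ischemia of 30 min was produced by a soft rubber tourniquet, pressurized by syringe until flow stopped. Leakage sites (leaks/cm²) were counted 10 min after reperfusion onset and converted to percentage protection against untreated controls.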

[3] = tested on: Syrian golden hamster; test: Protective activity against histamine-induced increase in macromolecular permeability in po dosed golden hamster cheek pouch administered 30 mins before induction of anesthesia
Summary of the method: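 Oral gavage to male hamsters 30 min before anesthesia induction. Permeability increase was induced by topical histamine on the cheek pouch and read as leakage sites per unit area (leaks/cm²) by intravital microscopy.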

[4] = tested on: Syrian golden hamster; test: Protective activity against ischemia/reperfusion-induced increase in macromolecular permeability in po dosed golden hamster cheek pouch administered for 10 days
[5] = tested on: Syrian golden hamster; test: Protective activity against histamine-induced increase in macromolecular permeability in po dosed golden hamster cheek pouch administered for 10 days

Compound	Activity [1] [%]	Activity [2] [%]	Activity [3] [%]	Activity [4] [%]	Activity [5] [%]
C/[N+]([O-])=C/c1ccc2c(c1)OCO2	3	50	42		
Cc1ccc(/C=[N+](\[O-])C(C)(C)C)cc1	14	55			
C/[N+]([O-])=C/c1cccc(Oc2ccccc2)c1	46	61	13		
COc1cc(/C=[N+](/C)[O-])ccc1OCc1ccccc1	72	51	15		
C/[N+]([O-])=C/c1ccco1	15	59	32		
CC(C)(C)NO	10	7	40		
Cc1c(C)c2c(c(C)c1O)CC[C@@](C)(CCC[C@H](C)CCC[C@H](C)CCCC(C)C)O2 [ALPHA-TOCOPHEROL]				50	40
COc1cc(/C=[N+](\[O-])C(C)(C)C)ccc1OCc1ccccc1	68	36	32		
CC(C)(C)/[N+]([O-])=C/c1ccc(Cl)cc1	63	53			
CC(C)(C)/[N+]([O-])=C/c1ccc2c(c1)OCO2	65	38			
Cc1ccc(/C=[N+](/C)[O-])cc1	24	21			
CNO	23	33	11		
C/[N+]([O-])=C/c1ccc(Cl)cc1	31	27	29		
CC(C)(C)/[N+]([O-])=C/c1cccc(Oc2ccccc2)c1	12	18			
